Data as given in ChEMBL document CHEMBL1131259, “Synthesis and evaluation of diphenyl phosphonate esters as inhibitors of the trypsin-like granzymes A and K and mast cell tryptase” (J Med Chem, 1998).
The source made the active and inactive calls. The calls are words filed in the database; no cut-off is given here.

How the values were obtained:
[1] = target: T1, Serine protease 1 (Bos taurus) (UniProt P00760); assay: Inhibition of bovine trypsin
T1 sequence (whole entry): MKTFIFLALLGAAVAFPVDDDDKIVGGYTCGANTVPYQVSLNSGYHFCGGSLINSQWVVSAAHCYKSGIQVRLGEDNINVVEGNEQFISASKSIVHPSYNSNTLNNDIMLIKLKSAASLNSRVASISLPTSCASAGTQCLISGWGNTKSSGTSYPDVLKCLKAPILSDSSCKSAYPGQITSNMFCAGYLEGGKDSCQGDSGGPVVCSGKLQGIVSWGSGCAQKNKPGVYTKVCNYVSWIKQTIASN
Outline: (§1)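 Irreversible inhibition assayed by incubation at 25 °C in 0.1 M Hepes, 0.01 M CaCl2, pH 7.5 (2% DMSO), inhibitor 1.0–450 μM. Timed aliquots were read for residual activity on Cbz-Arg-SBzl with DTNB at 410 nm. Pseudo-first-order k_obs came from ln vt/vo vs time, using 5–10 points over 2–3 half-lives, three k_obs per inhibitor. DMSO-only controls were run. For no-inhibition lines, none was seen after 25 min.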

[2] = target: T2, Granzyme A (Homo sapiens) (UniProt P12544); assay: Inhibition of human granzyme A
T2 sequence (whole entry): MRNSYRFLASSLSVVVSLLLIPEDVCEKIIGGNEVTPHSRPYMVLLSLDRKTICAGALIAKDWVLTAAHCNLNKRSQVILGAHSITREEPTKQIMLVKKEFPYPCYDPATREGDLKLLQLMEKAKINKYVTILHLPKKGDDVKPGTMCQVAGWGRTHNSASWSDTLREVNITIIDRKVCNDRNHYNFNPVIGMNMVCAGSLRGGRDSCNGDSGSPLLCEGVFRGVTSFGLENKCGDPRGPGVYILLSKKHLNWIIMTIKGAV
Outline: (§2)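 Recombinant human and rat granzyme A, incubated with inhibitor (1.0–450 μM) at 25 °C in 0.1 M Hepes, 0.01 M CaCl2, pH 7.5 (7.6% DMSO). Timed aliquots were read for residual activity on Cbz-Arg-SBzl with DTNB at 405 nm. k_obs came from ln vt/vo vs time over 5–10 points and 2–3 half-lives, two k_obs per inhibitor. DMSO controls were run.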

[3] = target: T3, Granzyme A (Rattus norvegicus) (UniProt Q8CJF4); assay: Inhibition of rat granzyme A.; outline: as §2
T3 sequence (whole entry): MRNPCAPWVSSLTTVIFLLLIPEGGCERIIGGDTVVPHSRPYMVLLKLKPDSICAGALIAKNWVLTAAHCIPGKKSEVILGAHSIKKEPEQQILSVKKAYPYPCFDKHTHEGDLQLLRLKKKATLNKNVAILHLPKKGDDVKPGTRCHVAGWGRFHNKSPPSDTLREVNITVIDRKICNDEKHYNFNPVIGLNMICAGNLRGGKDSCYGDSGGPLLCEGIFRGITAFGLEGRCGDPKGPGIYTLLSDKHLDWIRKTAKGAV

[4] = target: T4, Granzyme K (Rattus norvegicus) (UniProt P49864); assay: Compound was evaluated to inhibit rat granzyme K; No inhibition
T4 sequence (whole entry): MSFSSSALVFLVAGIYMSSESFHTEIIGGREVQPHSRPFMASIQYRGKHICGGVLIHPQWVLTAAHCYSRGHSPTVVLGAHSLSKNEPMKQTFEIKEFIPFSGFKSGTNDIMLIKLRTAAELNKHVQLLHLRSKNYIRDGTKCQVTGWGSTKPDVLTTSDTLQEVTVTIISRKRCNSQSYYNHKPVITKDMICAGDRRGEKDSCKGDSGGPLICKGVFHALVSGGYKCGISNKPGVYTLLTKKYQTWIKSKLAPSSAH
Outline: (§3)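 Native rat granzyme K, purified by size-exclusion in 1 M NaCl then MonoS cation exchange. Incubated with inhibitor (1.0–450 μM) at 25 °C in 0.1 M Hepes, 0.01 M CaCl2, pH 7.5 (7.1% DMSO). Timed aliquots were read for residual activity on Cbz-Arg-SBzl with DTNB at 405 nm. k_obs came from ln vt/vo vs time, one or two per inhibitor. For no-inhibition lines, none was seen after 25 min.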

[5] = target: T5, Tryptase (Homo sapiens) (UniProt Q9BZJ3+Q15661+Q9NRR2); assay: Inhibition of mast cell tryptase; format: protein assay
Outline: (§4)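 Human lung mast cell tryptase, high-molecular-weight form, heparin-free, active sites titrated with MUGB. Incubated with inhibitor at 25 °C in 0.1 M Hepes, 10% glycerol, 10 mM heparin, pH 7.5 (7.1% DMSO). […] DMSO controls were run.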

[6] = target: T5, Tryptase (Homo sapiens); assay: Compound was evaluated to inhibit mast cell tryptase; No inhibition; format: protein assay; outline: as §4
[7] = target: T4, Granzyme K (Rattus norvegicus); assay: Inhibition of rat granzyme K; outline: as §3
[8] = target: T1, Serine protease 1 (Bos taurus); assay: Compound was evaluated to inhibit bovine trypsin; No inhibition; outline: as §1
[9] = target: T4, Granzyme K (Rattus norvegicus); assay: Compound was evaluated to inhibit rat granzyme K;No inhibition; outline: as §3
[10] = target: T5, Tryptase (Homo sapiens); assay: Compound was evaluated to inhibit mast cell tryptase.; format: protein assay; conditions: concentration not given here; outline: as §4

Row | SMILES | K obs / 1 [1] [M⁻¹ s⁻¹] | kobs/[I] (second-order inactivation rate constant) [2] [M⁻¹ s⁻¹] | K obs / 1 [3] [M⁻¹ s⁻¹] | K obs / 1 [4] | kobs/[I] (second-order inhibition rate constant) [5] [M⁻¹ s⁻¹] | K obs / 1 [6] | kobs/[I] (second-order inactivation rate constant) [7] [M⁻¹ s⁻¹] | K obs / 1 [8] | K obs / 1 [9] | inhibition [10] [%]
1 | NC(N)c1ccc(C(NS(=O)(=O)c2cccc3ccccc23)P(=O)(Oc2ccccc2)Oc2ccccc2)cc1 (stereo not given) | 170 | 330 | 30 | inactive | 10 | – | – | – | – | –
2 | C[C@H](NC(=O)[C@@H](CC(=O)OC(C)(C)C)NC(=O)OCc1ccccc1)C(=O)NC(c1ccc(C(=N)N)cc1)P(=O)(Oc1ccccc1)Oc1ccccc1 (stereo not given in full) | 2000 | 280 | – | inactive | 3 | – | – | – | – | –
3 | N=C(N)c1ccc(C(NC(=O)/C=C/c2cccnc2)P(=O)(Oc2ccccc2)Oc2ccccc2)cc1 (stereo not given) | – | 5 | 1 | – | – | inactive | 3 | inactive | – | –
4 | NCCCC(NC(=O)OCc1ccccc1)P(=O)(Oc1ccccc1)Oc1ccccc1 (stereo not given) | – | 0.6 | – | inactive | – | inactive | – | inactive | – | –
5 | CC(C)C[C@H](NC(=O)OCc1ccccc1)C(=O)NC(c1ccc(C(=N)N)cc1)P(=O)(Oc1ccccc1)Oc1ccccc1 (stereo not given in full) | 50 | 6.3 | – | – | 0.3 | – | – | – | inactive | –
6 | C[C@H](NC(=O)OCc1ccccc1)C(=O)NC(c1ccc(C(N)N)cc1)P(=O)(Oc1ccccc1)Oc1ccccc1 (stereo not given in full) | 1850 | 1670 | 1270 | inactive | 0.8 | – | – | – | – | –
7 | N=C(N)c1ccc(C(NC(=O)[C@H](Cc2ccccc2)NC(=O)OCc2ccccc2)P(=O)(Oc2ccccc2)Oc2ccccc2)cc1 (stereo not given in full) | 17 | 14 | 8 | – | – | – | 13 | – | – | 5
8 | C[C@H](NC(=O)[C@@H](CCCCN)NC(=O)OCc1ccccc1)C(=O)NC(c1ccc(C(N)N)cc1)P(=O)(Oc1ccccc1)Oc1ccccc1 (stereo not given in full) | 3140 | 90 | – | inactive | 2 | – | – | – | – | –
9 | N=C(N)c1ccc(C(NC(=O)[C@@H]2CCCN2C(=O)c2cccc(Oc3ccccc3)c2)P(=O)(Oc2ccccc2)Oc2ccccc2)cc1 (stereo not given in full) | 4080 | 330 | – | inactive | – | – | – | – | – | 7
